Measured values: ChEMBL document CHEMBL1122280, “Analogues of hycanthone and lucanthone as antitumor agents” (1983)

Columns and labels:
P388 [1] = test: In vivo antitumor activity against P-388 lymphocytic leukemia in mice treated with a dose of 50 mg/kg; assay type: functional, Mus musculus
Summary of the method: (§1)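 Mice bearing P-388 leukemia were dosed once daily for 5 days, or once daily for 9 days for the two reference parent drugs. Activity is expressed as a T/C value.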

P388 [2] = test: In vivo antitumor activity against P-388 lymphocytic leukemia in mice treated with a dose of 12.5 mg/kg; assay type: functional, Mus musculus; summary of the method: as §1
P388 [3] = test: In vivo antitumor activity against P-388 lymphocytic leukemia in mice treated with a dose of 25 mg/kg; assay type: functional, Mus musculus; summary of the method: as §1
P388 [4] = test: In vivo antitumor activity against P-388 lymphocytic leukemia in mice treated with a dose of 200 mg/kg for 5 days
P388 [5] = test: In vivo antitumor activity against P-388 lymphocytic leukemia in mice treated with a dose of 25 mg/kg for 2 days; assay type: functional, Mus musculus; settings: in the assay text read “for 5 days” for “for 2 days”
P388 [6] = test: In vivo antitumor activity against P-388 lymphocytic leukemia in mice treated with a dose of 100 mg/kg for 2 days; assay type: functional, Mus musculus; settings: in the assay text read “for 5 days” for “for 2 days”
P388 [7] = test: In vivo antitumor activity against P-388 lymphocytic leukemia in mice treated with a dose of 50 mg/kg for 2 days; assay type: functional, Mus musculus; settings: in the assay text read “for 5 days” for “for 2 days”
P388 [8] = test: In vivo antitumor activity against P-388 lymphocytic leukemia in mice treated with a dose of 75 mg/kg for 2 days; assay type: functional, Mus musculus
Summary of the method: (§2)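 P-388 leukemia-bearing mice received the drug on only 2 days, day 1 and day 4 after inoculation. Activity is expressed as a T/C value.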

P388 [9] = test: In vivo antitumor activity against P-388 lymphocytic leukemia in mice treated with a dose of 9.88 mg/kg for 2 days; assay type: functional, Mus musculus; summary of the method: as §2
P388 [10] = test: In vivo antitumor activity against P-388 lymphocytic leukemia in mice treated with a dose of 37.5 mg/kg for 2 days; assay type: functional, Mus musculus; summary of the method: as §2
P388 [11] = test: In vivo antitumor activity against P-388 lymphocytic leukemia in mice treated with a dose of 18.75 mg/kg for 2 days; assay type: functional, Mus musculus; summary of the method: as §2
P388 [12] = test: In vivo antitumor activity against P-388 lymphocytic leukemia in mice treated with a dose of 100 mg/kg; assay type: functional, Mus musculus; summary of the method: as §1
P388 [13] = test: In vivo antitumor activity against P-388 lymphocytic leukemia in mice treated with a dose of 200 mg/kg; assay type: functional, Mus musculus; summary of the method: as §1
P388 [14] = test: In vivo antitumor activity against P-388 lymphocytic leukemia in mice treated with a dose of 60 mg/kg; assay type: functional, Mus musculus; summary of the method: as §1

SMILES: CCN(CC)CCNc1ccc(C)c2oc3ccc(O)cc3c(=O)c12
- T/C (P388 [1]): 117
- T/C (P388 [2]): 106
- T/C (P388 [3]): 106

SMILES: CN(C)CCNc1ccc(CO)c2sc3ccc(O)cc3c(=O)c12
- T/C (P388 [4]): 222
- T/C (P388 [5]): 160
- T/C (P388 [6]): 194
- T/C (P388 [7]): 175

SMILES: CCN(CC)CCNc1ccc(CO)c2sc3ccc(O)cc3c(=O)c12
- T/C (P388 [8]): 207
- T/C (P388 [9]): 163
- T/C (P388 [10]): 179
- T/C (P388 [11]): 207

SMILES: Cc1ccc(NCCN(C)C)c2c(=O)c3cc(O)ccc3oc12
- T/C (P388 [1]): 108
- T/C (P388 [2]): 99
- T/C (P388 [3]): 106

SMILES: CCN(CC)CCNc1ccc(CO)c2oc3ccc(O)cc3c(=O)c12
- T/C (P388 [1]): 181
- T/C (P388 [12]): 214
- T/C (P388 [13]): 163

SMILES: CN(C)CCNc1ccc(CO)c2sc3ccccc3c(=O)c12
- T/C (P388 [1]): 114
- T/C (P388 [12]): 150
- T/C (P388 [3]): 94

SMILES: CN(C)CCNc1ccc(CO)c2oc3ccc(O)cc3c(=O)c12
- T/C (P388 [1]): 170
- T/C (P388 [13]): 128

SMILES: CCN(CC)CCNc1ccc(CO)c2sc3ccccc3c(=O)c12 [HYCANTHONE]
- T/C (P388 [14]): 165

SMILES: CCN(CC)CCNc1ccc(C)c2sc3ccccc3c(=O)c12 [LUCANTHONE]
- T/C (P388 [12]): 158
